# Source: PubChem (The Scripps Research Institute Molecular Screening Center)
# S1P3 ag: human S1P3 receptor agonists, primary screen, cell-based, primary and confirmation, NFAT-BLA reporter; Sphingosine 1-phosphate receptor 3 (Homo sapiens), Q99500; S1P3 NFAT-BLA reporter cells, agonism, FRET ratio; relative to 1 µM S1P, basal subtracted; activation, % at 4.5 µM; actives 0.1% (n = 60,000); AID 373, 2006;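 active means activation above the screen-wide mean plus 3 SD, cut at about 4.5% in these data, passing the limit was not always enough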
#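 Assay system: CHO cells stably expressing human S1P3, Gα16 and NFAT-β-lactamase reporter. Timing: overnight plating, 4 h compound 37 °C, 2 h substrate RT. Signal: β-lactamase FRET emission ratio 460/535 nm. Measure: percent activation versus median 1 µM S1P response, basal-subtracted, per plate. Repeats: primary screen single test, confirmation screen in triplicate.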
# 5-HT1A blocker: human 5-HT1a receptor antagonists, primary screen, cell-based, CHO, Ga15 NFAT-bla reporter; AID 612, 2007; 5-hydroxytryptamine receptor 1A (Homo sapiens), P08908; inhibition, % at 10 µM; actives 0.68% (n = 62,000); CHO 5-HT1a Ga15 NFAT-bla reporter, antagonist mode;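 active means inhibition above the mean of all tested compounds plus 3 SD, cut at about 43% in these data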;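 further: receptor stimulated by 5-CT agonist at 100 nM near EC80; beta-lactamase reporter measured by ratiometric fluorescence of a cleavable substrate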
# 5HT1E antag: 5-HT1E receptor antagonists, primary screen, cell-based, HTS; CHO 5-HT1E Ga15 NFAT-bla reporter, FRET, antagonist; inhibition, % at 6 µM; actives 0.99% (n = 65,000); AID 571, 2007;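 active means inhibition above a set limit, the mean inhibition across every tested compound plus 3 SD, cut at about 29% in these data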;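 further: signal is the 460 over 535 nm emission ratio of beta-lactamase substrate; 0% = agonist plus DMSO wells and 100% = wells without agonist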
# 5HT1E ag: 5-HT1E receptor agonists, primary screen, cell-based, HTS | 5-hydroxytryptamine receptor 1E (Homo sapiens), P28566 | CHO 5-HT1E Ga15 NFAT-bla reporter, FRET; 0% DMSO wells, 100% control agonist wells | activation, % at 6 µM | actives 0.69% (n = 65,000) | AID 574, 2007;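 active means activation above a set limit, the screen-wide mean activation plus 3 SD, cut at about 8.5% in these data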;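 further: 100% = positive control agonist at 1 µM giving full maximal response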
# 5HT1a ag: human 5-HT1a receptor agonists, primary screen, cell-based, CHO, Ga15 NFAT-bla reporter; 5-hydroxytryptamine receptor 1A (Homo sapiens), P08908; CHO 5-HT1a Ga15 NFAT-bla reporter, FRET ratio; 0% basal, 100% maximal reference agonist; activation, % at 10 µM; actives 0.56% (n = 65,000); AID 567, 2006;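 active means activation above the screen-wide mean activation plus 3 SD, cut at about 19% in these data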;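 further: 0% = DMSO wells and 100% = 5-CT at EC100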
# S1P1 ag pot: S1P1 agonists and agonism potentiators, primary screen, cell-based, primary and confirmation screens, CRE-bla reporter. Sphingosine 1-phosphate receptor 1 (Homo sapiens), P21453. S1P1 CRE-bla cells, forskolin, beta-lactamase FRET, potentiator mode; S1P1 agonist co-added at EC20, 2 nM; 100% = saturating reference agonist, 0% = basal. activation, % at 9.5 µM. actives 0.57% (n = 56,000). AID 449, 2006;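 active means activation above a cutoff set at the mean activation of all tested compounds plus 3 SD, cut at about 54% in these data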;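 further: forskolin at 4 µM as EC80 and the EC20 agonist is SEW2871; 100% = SEW2871 at its EC100 plus forskolin at EC80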
# Target sequence (P21453 whole entry, looked up): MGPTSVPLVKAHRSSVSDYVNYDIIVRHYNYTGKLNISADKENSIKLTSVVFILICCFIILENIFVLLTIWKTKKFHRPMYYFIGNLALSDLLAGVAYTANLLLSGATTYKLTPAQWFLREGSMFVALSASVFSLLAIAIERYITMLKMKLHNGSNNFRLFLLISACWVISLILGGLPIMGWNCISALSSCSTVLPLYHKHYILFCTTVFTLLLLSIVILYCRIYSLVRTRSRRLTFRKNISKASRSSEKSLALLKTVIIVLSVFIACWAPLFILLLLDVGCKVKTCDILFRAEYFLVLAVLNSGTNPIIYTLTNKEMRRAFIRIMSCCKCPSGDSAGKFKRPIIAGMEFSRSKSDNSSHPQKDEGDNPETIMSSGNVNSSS
# * hit, by the source's call; . = no result given. Rows were chosen to be rich in hits. Some 3% of all compounds tested hit in one or more screens of this group.
SMILES,S1P3 ag,5-HT1A blocker,5HT1E antag,5HT1E ag,5HT1a ag,S1P1 ag pot
COc1ccc(Cc2nc(-c3ccc(-n4cccc4)cc3)no2)cc1OC,-1,0,3,1,2,66*
Cc1ccc(OCc2nc(C#N)c(N3CCN(Cc4ccccc4)CC3)o2)cc1,-2,50*,9,-1,-3,18
CCCC(=O)Nc1cnc(NC(=O)c2cccc(F)c2)cc1C,.,-1,7,0,-1,.
COc1ccc2c(C(=O)CN(C)C3CCCCC3)c[nH]c2c1,-1,1,-2,0,-6,11
CC(C)=CCSc1nnc([C@@H](NC(=O)OC(C)(C)C)C(C)C)o1,1,1,7,-1,0,-7
Nc1nsc2ccccc12,-2,73*,25,-2,-6,39
COc1ccc2[nH]c(=O)c3c(c2c1)OC(C)(C)C=C3,-2,60*,24,0,-1,99
O=C(NCc1ccco1)Nc1ccc(Br)cc1,-1,32,13,-1,0,32
CC1CCN(S(=O)(=O)c2ccc(S(=O)(=O)NCC3COCCO3)cc2)CC1 (centres undefined),0,-18,5,26*,-2,-3
O=C(Nc1ccon1)c1csc2ccccc12,0,17,-2,-1,-8,-21
Nc1nc2ccccc2nc1N,-2,3,-6,0,-2,-20
CCOC(=O)c1cccc(NC(=O)N[C@@H](C)C(=O)OC)c1,0,-12,6,0,-2,-25
